# Reference: ChEMBL document CHEMBL1156176, “Total synthesis, antiprotozoal and cytotoxicity activities of rhuschalcone VI and analogs” (Bioorg Med Chem, 2010)
# What was measured:
# Parabodo caudatus [1] = assay: Antiprotozoal activity against Bodo caudatus at 0.6 mg/ml after 24 hrs by MTT assay; assay type: functional
# Summary of the method: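 Bodo caudatus (maintained at 30 °C in cereal grass medium diluted 1:1 with water, fed E. coli DH5α, subcultured every 7–12 days); 10,000 protozoa per well with penicillin/streptomycin/kanamycin, exposed 24 h to 0.6 mg/mL final; CuSO4 at same concentration as positive control, 8% DMSO solvent control. MTT added, 2 h, DMSO-dissolved, A570 viability; triplicates; inhibition vs controls.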
# Parabodo caudatus [2] = assay: Antiprotozoal activity against Bodo caudatus after 48 hrs by MTT assay; assay type: functional
# Summary of the method: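 B. caudatus from culture in cereal grass medium diluted 1:1 with water plus E. coli DH5a, kept at 30 °C; adjusted to 1 × 10^5/mL with penicillin, streptomycin and kanamycin added; exposed 48 h to serial dilutions (final 0.0001–1000 µg/mL) at 37 °C/5% CO2; MTT added for 4 h, crystals dissolved in DMSO, A570 read; LC50 from triplicate determinations.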
# [3] = Cytotoxicity against BHK cells at 100 ug/ml after 48 hrs by MTT assay; assay type: cell-based, Mesocricetus auratus; details: hamster; for Activity: bhk, 48 h
# Summary of the method: (§1)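 BHK cells (DMEM/F10 1:1, 10% fetal calf serum, penicillin/streptomycin, 37 °C/5% CO2) at 1 × 10^5/mL, adhered overnight, exposed 48 h to serial dilutions (0.0001–100 µg/mL in figure). MTT for 4 h, DMSO solubilisation, A570; survival vs untreated cells; CC50 from triplicate means ± SD.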
# Parabodo caudatus [4] = assay: Antiprotozoal activity against Bodo caudatus hrs by MTT assay; assay type: functional, organism-based; details: TDE = time-dependent effect
# Summary of the method: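 B. caudatus adjusted to 1 × 10^5/mL in growth medium with penicillin/streptomycin/kanamycin, exposed 48 h at 37 °C/5% CO2 to serial dilutions (0.0001–1000 µg/mL final). MTT added for further 4 h, crystals dissolved in DMSO, absorbance 570 nm. LC50 (50% lethal concentration) from mean ± SD of triplicates.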
# [5] = Cytotoxicity against BHK cells after 48 hrs by MTT assay; assay type: cell-based, Mesocricetus auratus; details: hamster; summary of the method: as §1
Structure (SMILES),Activity (Parabodo caudatus [1]),LC50 (Parabodo caudatus [2]),Activity [3],Activity (Parabodo caudatus [4]),CC50 at 48 h ([3]; BHK cells),CC50 at 48 h [5]
COc1cc(O)c(C(=O)/C=C/c2ccc(O)cc2)cc1-c1cc(/C=C/C(=O)c2ccc(O)cc2O)ccc1O,75%,118 µg/mL,Non-toxic,tde,,
O=C(/C=C/c1ccc(O)c(-c2cc(C(=O)/C=C/c3ccc(O)cc3)c(O)cc2O)c1)c1ccc(O)cc1O [RHUSCHALCONE VI],75%,53.3 µg/mL,,tde,97.6 µg/mL,
O=C(/C=C/c1ccc(O)c(-c2cc(C(=O)/C=C/c3ccc(O)cc3)c(O)cc2O)c1)c1ccccc1,75%,20.6 µg/mL,Non-toxic,tde,,
CC(C)=CCc1c(O)ccc(C(=O)/C=C/c2ccc(O)cc2)c1O [ISOBAVACHALCONE],75%,4.36 µg/mL,,tde,,86.9 µg/mL
